System: Fibroblast
Assay: Multiplex assay against human fibroblast
Assay type: toxicity, cell-based
Summary of the method: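 Phenotypes for tubulin, mitochondrial mass and membrane permeability are expressed as per cents of healthy-nucleus cells. Cells were stained live at seeding with Hoechst33342, BioTracker Green Microtubule Cytoskeleton Dye, MitoTracker Red and Annexin V Alexa Fluor 680, then imaged after compound addition on a CQ1 microscope at 37°C and 5% CO2. Machine-learning gating in CellPathfinder separated Hoechst high-intensity objects from normal cells, divided normal cells by nuclear state (healthy, pyknosed, fragmented) and divided pyknosed cells into mitotic or apoptotic.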

[1] = 12 h, 1 µM, compound concentration 1 uM, replicate 1
[2] = 12 h, 1 µM, compound concentration 1 uM, replicate 2
[3] = 12 h, 10 µM, compound concentration 10 uM, replicate 1
[4] = 12 h, 10 µM, compound concentration 10 uM, replicate 2
[5] = 24 h, 1 µM, compound concentration 1 uM, replicate 1
[6] = 24 h, 1 µM, compound concentration 1 uM, replicate 2
[7] = 24 h, 10 µM, compound concentration 10 uM, replicate 1
[8] = 24 h, 10 µM, compound concentration 10 uM, replicate 2

## Cc1ccc(NC(=O)Nc2cc(C(F)(F)F)ccc2F)cc1Nc1ccc2c(c1)NC(=O)/C2=C\c1ccc[nH]1
[1]
  Population Apoptotic (%): 36%
  Population Fragmented Nuclei (%): 13%
  Population Healthy Nuclei (%): 59%
  Population Hoechst High Intensity Objects (%): 10%
  Population Membrane Permeable-Phenotype (%): 58%
  Population Mitochondria Different-Phenotype (%): 0%
  Population Mitotic Cells (%): 63%
  Population Normal (%): 89%
  Population Pyknosed Nuclei (%): 27%
  Population Tubulin-Different-Phenotype (%): 36%
  Total Cell Count: 178
[2]
  Population Apoptotic (%): 100%
  Population Fragmented Nuclei (%): 60%
  Population Healthy Nuclei (%): 36%
  Population Hoechst High Intensity Objects (%): 50%
  Population Membrane Permeable-Phenotype (%): 63%
  Population Mitochondria Different-Phenotype (%): 18%
  Population Mitotic Cells (%): 0%
  Population Normal (%): 49%
  Population Pyknosed Nuclei (%): 3%
  Population Tubulin-Different-Phenotype (%): 54%
  Total Cell Count: 61
[3]
  Population Apoptotic (%): 66%
  Population Fragmented Nuclei (%): 15%
  Population Healthy Nuclei (%): 52%
  Population Hoechst High Intensity Objects (%): 17%
  Population Membrane Permeable-Phenotype (%): 4%
  Population Mitochondria Different-Phenotype (%): 3%
  Population Mitotic Cells (%): 33%
  Population Normal (%): 82%
  Population Pyknosed Nuclei (%): 32%
  Population Tubulin-Different-Phenotype (%): 5%
  Total Cell Count: 210
[4]
  Population Apoptotic (%): 20%
  Population Fragmented Nuclei (%): 50%
  Population Healthy Nuclei (%): 40%
  Population Hoechst High Intensity Objects (%): 20%
  Population Membrane Permeable-Phenotype (%): 0%
  Population Mitochondria Different-Phenotype (%): 19%
  Population Mitotic Cells (%): 80%
  Population Normal (%): 80%
  Population Pyknosed Nuclei (%): 9%
  Population Tubulin-Different-Phenotype (%): 0%
  Total Cell Count: 65
[5]
  Population Apoptotic (%): 28%
  Population Fragmented Nuclei (%): 10%
  Population Healthy Nuclei (%): 61%
  Population Hoechst High Intensity Objects (%): 8%
  Population Membrane Permeable-Phenotype (%): 51%
  Population Mitochondria Different-Phenotype (%): 0%
  Population Mitotic Cells (%): 71%
  Population Normal (%): 91%
  Population Pyknosed Nuclei (%): 27%
  Population Tubulin-Different-Phenotype (%): 31%
  Total Cell Count: 179
[6]
  Population Apoptotic (%): 100%
  Population Fragmented Nuclei (%): 61%
  Population Healthy Nuclei (%): 34%
  Population Hoechst High Intensity Objects (%): 55%
  Population Membrane Permeable-Phenotype (%): 55%
  Population Mitochondria Different-Phenotype (%): 11%
  Population Mitotic Cells (%): 0%
  Population Normal (%): 44%
  Population Pyknosed Nuclei (%): 3%
  Population Tubulin-Different-Phenotype (%): 55%
  Total Cell Count: 59
[7]
  Population Apoptotic (%): 51%
  Population Fragmented Nuclei (%): 18%
  Population Healthy Nuclei (%): 61%
  Population Hoechst High Intensity Objects (%): 17%
  Population Membrane Permeable-Phenotype (%): 5%
  Population Mitochondria Different-Phenotype (%): 3%
  Population Mitotic Cells (%): 48%
  Population Normal (%): 82%
  Population Pyknosed Nuclei (%): 20%
  Population Tubulin-Different-Phenotype (%): 5%
  Total Cell Count: 237
[8]
  Population Apoptotic (%): 50%
  Population Fragmented Nuclei (%): 54%
  Population Healthy Nuclei (%): 41%
  Population Hoechst High Intensity Objects (%): 29%
  Population Membrane Permeable-Phenotype (%): 0%
  Population Mitochondria Different-Phenotype (%): 5%
  Population Mitotic Cells (%): 50%
  Population Normal (%): 70%
  Population Pyknosed Nuclei (%): 4%
  Population Tubulin-Different-Phenotype (%): 10%
  Total Cell Count: 65

## CCOC(=O)CCNc1cc(N2CCc3ccccc3CC2)nc(-c2ccccn2)n1
[1]
  Population Apoptotic (%): 89%
  Population Fragmented Nuclei (%): 22%
  Population Healthy Nuclei (%): 60%
  Population Hoechst High Intensity Objects (%): 16%
  Population Membrane Permeable-Phenotype (%): 8%
  Population Mitochondria Different-Phenotype (%): 4%
  Population Mitotic Cells (%): 10%
  Population Normal (%): 83%
  Population Pyknosed Nuclei (%): 16%
  Population Tubulin-Different-Phenotype (%): 5%
  Total Cell Count: 214
[2]
  Population Apoptotic (%): 100%
  Population Fragmented Nuclei (%): 47%
  Population Healthy Nuclei (%): 42%
  Population Hoechst High Intensity Objects (%): 33%
  Population Membrane Permeable-Phenotype (%): 0%
  Population Mitochondria Different-Phenotype (%): 11%
  Population Mitotic Cells (%): 0%
  Population Normal (%): 66%
  Population Pyknosed Nuclei (%): 9%
  Population Tubulin-Different-Phenotype (%): 11%
  Total Cell Count: 63
[3]
  Population Apoptotic (%): 68%
  Population Fragmented Nuclei (%): 29%
  Population Healthy Nuclei (%): 50%
  Population Hoechst High Intensity Objects (%): 17%
  Population Membrane Permeable-Phenotype (%): 10%
  Population Mitotic Cells (%): 31%
  Population Normal (%): 82%
  Population Pyknosed Nuclei (%): 20%
  Population Tubulin-Different-Phenotype (%): 13%
  Total Cell Count: 175
[4]
  Population Apoptotic (%): 66%
  Population Fragmented Nuclei (%): 57%
  Population Healthy Nuclei (%): 35%
  Population Hoechst High Intensity Objects (%): 40%
  Population Membrane Permeable-Phenotype (%): 33%
  Population Mitochondria Different-Phenotype (%): 6%
  Population Mitotic Cells (%): 33%
  Population Normal (%): 60%
  Population Pyknosed Nuclei (%): 7%
  Population Tubulin-Different-Phenotype (%): 73%
  Total Cell Count: 70
[5]
  Population Apoptotic (%): 76%
  Population Fragmented Nuclei (%): 23%
  Population Healthy Nuclei (%): 63%
  Population Hoechst High Intensity Objects (%): 12%
  Population Membrane Permeable-Phenotype (%): 11%
  Population Mitochondria Different-Phenotype (%): 1%
  Population Mitotic Cells (%): 23%
  Population Normal (%): 87%
  Population Pyknosed Nuclei (%): 13%
  Population Tubulin-Different-Phenotype (%): 1%
  Total Cell Count: 225
[6]
  Population Apoptotic (%): 100%
  Population Fragmented Nuclei (%): 60%
  Population Healthy Nuclei (%): 34%
  Population Hoechst High Intensity Objects (%): 26%
  Population Membrane Permeable-Phenotype (%): 0%
  Population Mitochondria Different-Phenotype (%): 14%
  Population Mitotic Cells (%): 0%
  Population Normal (%): 73%
  Population Pyknosed Nuclei (%): 4%
  Population Tubulin-Different-Phenotype (%): 14%
  Total Cell Count: 56
[7]
  Population Apoptotic (%): 82%
  Population Fragmented Nuclei (%): 34%
  Population Healthy Nuclei (%): 50%
  Population Hoechst High Intensity Objects (%): 15%
  Population Membrane Permeable-Phenotype (%): 6%
  Population Mitochondria Different-Phenotype (%): 6%
  Population Mitotic Cells (%): 17%
  Population Normal (%): 84%
  Population Pyknosed Nuclei (%): 15%
  Population Tubulin-Different-Phenotype (%): 7%
  Total Cell Count: 180
[8]
  Population Apoptotic (%): 100%
  Population Fragmented Nuclei (%): 53%
  Population Healthy Nuclei (%): 41%
  Population Hoechst High Intensity Objects (%): 33%
  Population Membrane Permeable-Phenotype (%): 11%
  Population Mitochondria Different-Phenotype (%): 11%
  Population Mitotic Cells (%): 0%
  Population Normal (%): 66%
  Population Pyknosed Nuclei (%): 4%
  Population Tubulin-Different-Phenotype (%): 41%
  Total Cell Count: 62

From ChEMBL document CHEMBL4689842, “EUbOPEN Chemogenomics Library wave 1” (2021)
